Data taken from PubChem BioAssay AID743247 (Broad Institute, 2014).
“And” between values parts separate entries of the source, which are not always exact repeats. Equal values may be shown once. Among all 350,000 compounds or so, about 300 (0.086%) were called active. Only a selection was taken, and actives are over-represented in it overall. Unmarked numbers belong to inactive results.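 The calls were made as follows: active = mean inhibition across replicates of 30% or more, regardless of how many single replicates reach that level; inconclusive = mean under 30% yet at least half of replicates reach 30%; inactive = the rest.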

Experiment: blockers of fibronectin fibrillogenesis by fibroblasts – AH1F cells, Alexa488-fibronectin fluorescence, plate reader, primary screen (AID 743247);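 also: positive control wells lacked labelled fibronectin entirely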
Settings: Alexa488-fibronectin deposition fluorescence, overnight, at 12.6 µM, active compounds read high
Method in brief: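 Assay system: AH1F fibroblasts assembling fluorescent fibronectin matrix; Amount: 10000 AH1F cells per well; Buffer or medium: DMEM, 2% serum; Probe or stimulus: Alexa488-fibronectin, 24 nM final in well; Doses: single compound dose, delivered by pin transfer; Incubation: 1 h adhesion, overnight exposure; Measured by: fluorescence 485/525 nm; Read-out: fibronectin deposition inhibition.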
For CN(C)C(=O)C[C@H]1C[C@H]2c3cc(NC(=O)Nc4ccccc4F)ccc3O[C@H]2[C@@H](CO)O1, the inhibition was -8.8%.
Compound CC(C)C#Cc1ccc2c(c1)O[C@@H](CN(C)C(=O)C1CCC1)[C@@H](C)CN([C@@H](C)CO)S2(=O)=O has an inhibition of -2.23%.
Work on CN1C(=O)c2cc(NC(=O)c3cccs3)ccc2OC[C@H]2O[C@@H](CC(=O)NCC3CC3)CC[C@@H]21 yielded an inhibition of -3.33%.
O=C(C1CCC1)N1CC[C@H]2[C@H](CO)Nc3ccc(-c4cccc(F)c4)cc3[C@H]21 showed an inhibition of -4.67%.
For CNC[C@H]1Oc2ccc(NC(=O)Nc3ccc(F)cc3)cc2C(=O)N([C@@H](C)CO)C[C@@H]1C, the inhibition was -0.84%.
CNC[C@@H]1Oc2ccc(N(C)C)cc2CC(=O)N(C)C[C@@H]1C gave an inhibition of 2.18%.
For CN(C)c1ccc2c(c1)[C@H]1C[C@H](CC(=O)NCc3ccc(Cl)cc3)O[C@H](CO)[C@H]1O2, the inhibition was 1.04%.
With COc1ccc2c3c(n(C)c2c1)[C@H](CO)N(Cc1ccc(F)cc1)CC31CCN(C)CC1 the inhibition was 8.27%.
CC(C)NC(=O)N(C)C[C@H]1Oc2ccc(N)cc2CC(=O)N(C)C[C@H]1C showed an inhibition of 3.3%.
For N#Cc1ccc(-c2ccc(C3[C@@H]4CN(S(=O)(=O)c5cccc(Cl)c5)C[C@H]3N4)cc2)cc1 (stereo partly specified), the inhibition was -6.82%.
COc1ccc(-c2ccccc2[C@H]2[C@@H](CO)N(C(=O)c3cccnc3)[C@H]2C#N)cc1 showed an inhibition of 0.791%.
With Cc1cccc(-n2ncc(Cl)c(Cl)c2=O)c1 the inhibition was 51.7% (active).
With CC(=O)c1ccc(Nc2nc(C(N)c3ccccc3)cs2)cc1 (stereo unspecified) the inhibition was 30.3% (active).
Compound C[C@@H]1CC=CC[C@@H](c2ccccc2)NC(=O)[C@H](C)N(C)C(=O)c2ccccc2O1 (mixture of isomers) has an inhibition of -2.82%.
Work on C/C=C/c1ccc2c(c1)O[C@H](CN(C)C(=O)Nc1ccc(OC)cc1)[C@@H](C)CN([C@H](C)CO)S2(=O)=O yielded an inhibition of 9.72%.
With CC(=O)N(C)C[C@@H]1Oc2ccc(NC(=O)NC(C)C)cc2C(=O)N(C)C[C@H]1C the inhibition was 0.044%.
Work on NC(c1ccccc1)c1csc(NC(=O)Nc2cccc(C(F)(F)F)c2)n1 (stereo unspecified) yielded an inhibition of 0.914%.
In the case of c1ccc(-c2ccc(C3[C@@H]4CN(Cc5cccnc5)C[C@H]3N4)cc2)cc1 (stereo partly specified), the inhibition is reported as -4.82% and -10.1%.
In the case of CC(=O)N1C[C@@H]2C(c3ccccc3)[C@H](C1)N2Cc1ccc(F)cc1 (stereo partly specified), the inhibition is reported as -14.1% and 0.287%.
In the case of O=C1[C@H](Cc2ccc(C(F)(F)F)cc2)CCn2nncc2COC[C@@H]2CCCCN12, the inhibition is reported as 4.17%.
For Cc1ccc(Nc2nnc(SCc3ccccc3)s2)cc1, the inhibition was 30.3% (active).
Compound C[C@H](CO)N1C[C@H](C)[C@@H](CN(C)Cc2ccncc2)Oc2cc(Br)ccc2S1(=O)=O has an inhibition of -7.26%.
CCCNC(=O)C[C@H]1CC[C@@H]2[C@H](COc3ccc(NC(=O)c4ccc(OC)cc4)cc3C(=O)N2C)O1 showed an inhibition of 10.3%.
Work on CCCC(=O)Nc1ccc2c(c1)OC[C@H](C)N(C(=O)CC)C[C@H](C)[C@@H](OC)CN(C)C2=O yielded an inhibition of -4.46%.
In the case of O=C(C[C@@H]1CC[C@H](NC(=O)C2CCC2)[C@@H](CO)O1)NC1CCCCC1, the inhibition is reported as -5.05%.
Work on O=C(C[C@H]1C[C@H]2c3cc(NC(=O)NC4CCCC4)ccc3O[C@H]2[C@@H](CO)O1)NCc1ccc(-c2ccccc2)cc1 yielded an inhibition of -25.6%.
In the case of O=C(c1cccnc1)N1C[C@H]2[C@@H](c3ccccc31)[C@H](CO)N2C(=O)C1CC1, the inhibition is reported as 7.1%.
O=C(Cc1ccncc1)N1CC[C@@H]2[C@@H](CO)Nc3ccc(C4=CCCCC4)cc3[C@@H]21 gave an inhibition of -5.08%.
CC(=O)Nc1cccc2c1O[C@@H](CN(C)C(C)=O)[C@@H](C)CN(C)C2=O gave an inhibition of -3.62%.
In the case of C[C@@H]1CN([C@H](C)CO)C(=O)c2c(c3ccccc3n2C)-c2ccccc2CO[C@@H]1CN(C)Cc1ccccc1C(F)(F)F, the inhibition is reported as 3.35%.
For COc1cccc(C(=O)Nc2ccc3c(c2)C(=O)N(C)[C@H]2CC[C@@H](CC(=O)N[C@H](C)c4ccccc4)O[C@H]2CO3)c1, the inhibition was 1.83%.
Work on CO[C@@H]1CN(C)C(=O)c2cc(NC(=O)C3CC3)ccc2OC[C@@H](C)N(C(=O)NC(C)C)C[C@@H]1C yielded an inhibition of -0.851%.
In the case of O=C(COC(=O)c1ccccc1)Nc1ccccc1Sc1ccccc1, the inhibition is reported as -7.06%.
With CC(=O)N1C[C@@H]2C(c3ccccc3)[C@@H](C1)N2C(=O)NC(C)C (stereo partly specified) the inhibition was -6.49%.
For C[C@H](CO)N1C[C@H](C)[C@@H](CN(C)S(C)(=O)=O)Oc2cc(C#CC3CC3)ccc2S1(=O)=O, the inhibition was 5.58%.
COc1ccc(Nc2nc(N)nc(CSC(=S)N3CCC(C)CC3)n2)cc1 showed an inhibition of 4.46%.
For CCC(=O)N(C)C[C@H]1Oc2ncc(-c3ccc(C)cc3)cc2C(=O)N([C@@H](C)CO)C[C@@H]1C, the inhibition was -13%.
C[C@@H]1CC(=O)N[C@H](c2ccccc2)C/C=C\C[C@H](c2ccccc2)NC1=O gave an inhibition of -9.6%.
CC(C)NC(=O)N[C@@H]1CC[C@H](CC(=O)NC2Cc3ccccc3C2)O[C@H]1CO showed an inhibition of 10.9%.
Compound CS(=O)(=O)Nc1ccc2c(c1)[C@H]1C[C@@H](CC(=O)N3CCOCC3)O[C@@H](CO)[C@H]1O2 has an inhibition of -0.107%.
Compound COc1ccc(S(=O)(=O)N2C[C@@H](O)COC[C@H]3O[C@@H](CC(=O)NCCN4CCCCC4)CC[C@@H]32)cc1 has an inhibition of -7.51%.
CCC(=O)Nc1ccc2c(c1)C(=O)N(C)C[C@@H](OC)[C@@H](C)CN(C(=O)CN(C)C)[C@@H](C)CO2 showed an inhibition of 2.05%.
In the case of O=C(C1CCCCC1)N1CC2(C1)[C@H](c1ccccc1)[C@H](CO)N2CC1CCCC1, the inhibition is reported as -10.3%.
With Cc1cccc(-c2ccc(C3[C@H]4CNC[C@@H]3N4S(=O)(=O)c3ccccc3F)cc2)c1 (stereo partly specified) the inhibition was 6.27% and -0.776%.
Compound CO[C@H]1CN(C)C(=O)c2cc(NC(=O)NC(C)C)ccc2OC[C@@H](C)NC[C@@H]1C has an inhibition of -16.2%.
With CCS(=O)(=O)Nc1ccc2c(c1)C(=O)N(C)[C@@H]1CC[C@@H](CC(=O)NC)O[C@H]1CO2 the inhibition was 6.61%.
With O=C(C[C@H]1CC[C@@H]2[C@H](COC[C@H](O)CN2CCC(F)(F)F)O1)NCC1CC1 the inhibition was -3.5%.
With C[C@H](CO)N1C[C@H](C)[C@@H](CN(C)C(=O)Cc2ccccn2)Oc2cc(-c3cccc(C(=O)N(C)C)c3)ccc2S1(=O)=O the inhibition was 3.4%.
For CO[C@@H]1CN(C)C(=O)c2cc(NC(=O)C3CC3)ccc2OC[C@H](C)N(C(=O)CN(C)C)C[C@H]1C, the inhibition was -1.48%.
In the case of O=C(OCC(O)C(O)COC(=O)c1ccccc1)c1ccccc1 (stereo unspecified), the inhibition is reported as 2.45% (active).
CCCN1C[C@@H](C)[C@@H](OC)CN(C)C(=O)c2cc(NC(=O)Nc3cccc(F)c3)ccc2OC[C@@H]1C gave an inhibition of -5.97%.
For CC[C@H]1CC=CC[C@@H](C)Oc2ccccc2C(=O)N(C)[C@H](Cc2ccccc2)C(=O)N1 (mixture of isomers), the inhibition was 0.881%.
O=C(NC(=O)c1ccccc1)Nc1ccccc1O gave an inhibition of -0.509%.
Work on CC(=O)c1ccc(Nc2nc(C(N)c3ccccc3Cl)cs2)cc1 (stereo unspecified) yielded an inhibition of -5.17%.
For COCC(=O)N1CC2(CN(S(C)(=O)=O)C2)c2c(n(C)c3cc(OC)ccc23)[C@@H]1CO, the inhibition was -4.29%.
Compound O=C(C[C@H]1C[C@H]2c3cc(NC(=O)CC4CC4)ccc3O[C@H]2[C@H](CO)O1)NCc1cc(F)ccc1F has an inhibition of -4.07%.
In the case of CN1C(=O)c2cc(NC(=O)Cc3ccccc3)ccc2OC[C@H]2O[C@H](CC(=O)NCc3ccc(Cl)cc3)CC[C@H]21, the inhibition is reported as 1.06%.
For CN(C)C(=O)c1ccc(-c2ccc(C3[C@@H]4CN(S(=O)(=O)c5cccc(Cl)c5)C[C@H]3N4)cc2)cc1 (stereo partly specified), the inhibition was -2.13%.
Work on O=C(C[C@H]1C=C[C@@H](NC(=O)c2ccc(F)cc2)[C@@H](CO)O1)NCCc1ccncc1 yielded an inhibition of 10.9%.
For CN(C)CC(=O)N1CC2(C1)[C@H](c1ccccc1)[C@H](CO)N2C(=O)C1CC1, the inhibition was -3.48%.
CC(=O)N(C)C[C@@H]1Oc2ccc(N)cc2CC(=O)N(C)C[C@H]1C showed an inhibition of -1.05%.
C[C@H](CO)N1C[C@H](C)[C@H](CN(C)Cc2ccc(C(F)(F)F)cc2)OCCCC[C@H](C)Oc2ccc(NS(=O)(=O)c3ccc(Cl)cc3)cc2C1=O gave an inhibition of -21%.
O=C(C[C@@H]1CC[C@@H](NC(=O)C2CC2)[C@@H](CO)O1)NCc1ccccc1Cl gave an inhibition of -5.16%.
Compound CO[C@H]1CN(C)C(=O)c2ccc(NC(=O)Nc3ccccc3)cc2OC[C@@H](C)N(C(=O)CC2CC2)C[C@@H]1C has an inhibition of -8.75%.
Work on CCCC(=O)Nc1ccc2c(c1)OC[C@H](C)N(CCc1ccccc1)C[C@H](C)[C@@H](OC)CN(C)C2=O yielded an inhibition of -9.33%.
Compound CNC[C@H]1Oc2ccccc2CC(=O)N(C)C[C@H]1C has an inhibition of -0.894%.
COCC(=O)Nc1ccc2c(c1)OC[C@H](C)N(C)C[C@H](C)[C@@H](OC)CN(C)C2=O gave an inhibition of -14.1%.
Work on C[C@H](CO)N1C[C@H](C)[C@@H](CN(C)C(=O)Nc2cccc(F)c2)OCc2ccccc2-c2ccccc2C1=O yielded an inhibition of 6.45%.
Compound O=C1C[C@@H](c2ccccc2)C(=O)N[C@H](c2ccc(F)cc2)C/C=C\CCN1 has an inhibition of -8.29%.
COc1ccc(S(=O)(=O)Nc2ccc3c(c2)C(=O)N(C)C[C@@H](OC)[C@H](C)CN(C(=O)NC(C)C)[C@H](C)CO3)cc1 showed an inhibition of 6.84%.
In the case of CN1c2ccc(-c3cccc(C#N)c3)cc2[C@@H]2[C@@H](CCN2C(=O)NC2CCCCC2)[C@@H]1CO, the inhibition is reported as -3.13%.
